Data taken from ChEMBL document CHEMBL1121519, “Basic antiinflammatory compounds. N,N',N''-Trisubstituted guanidines” (J Med Chem, 1980).

What was measured:
[1] = Lethal dose in mice determined by Litchfield and Wilcoxon methods after peroral administration.; assay type: toxicity, organism-based; details: mouse, in vivo, po
Procedure, shortened: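 Median lethal dose found after oral dosing of mice, four mice per dose level, and calculated by the Litchfield–Wilcoxon method.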

[2] = target: Cyclooxygenase (Bos taurus) (UniProt O62664+O62698); assay: Inhibition of prostaglandin synthetase in bovine seminal vesicle microsomes using Beckman liquid scintillation counter at 10 e-5 M; details: Microsome
[3] = test system: Rattus norvegicus; assay: Percent inhibition of carrageenan paw edema in rat, administered orally at a dose of one tenth of oral lethal dose in mice; assay type: functional
Procedure, shortened: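 1 h later, 0.1 mL of 1% carrageenan was injected into the right hind-paw plantar tissue. Paw swelling was measured by mercury-displacement plethysmometry 3 h after carrageenan, compared with controls.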

SMILES | LD50 [1] [mg/kg] | inhibition [2] [%] | Inhibition [3] [%]
CCC(C)(C)/N=C(\Nc1ncccn1)Nc1nccs1 | > 1000 | 27.5 | 20
Cc1ccc2cc(N/C(=N\C(C)(C)C)Nc3nccs3)ccc2n1 | > 1000 | 3.7 | 43
Cc1nc2ccccc2cc1N/C(=N\C(C)(C)C)Nc1nccs1 | > 1000 | 2.3 | 24
CC(C)(C)/N=C(\Nc1ccccn1)Nc1nccs1 | > 1000 | 6.9 | 83
CC(C)(C)/N=C(\Nc1ccccc1)Nc1nccs1 | > 1000 | 6.4 | 24
CCCCC(CC)C/N=C(/Nc1nccs1)Nc1cc(C)nc2ccccc12 (stereo unspecified) | > 1000 | 2.1 | 28
Cc1cc(N/C(=N/C(C)(C)C)Nc2nc3ccccc3s2)c2ccccc2n1 | > 1000 | 51.8 | 18
CC(C)(C)/N=C(/Nc1nccs1)Nc1cccc2cnccc12 | > 1000 | -8.8 | 21
COc1cc(N/C(=N\C(C)(C)C)Nc2nccs2)c2ncccc2c1 | > 1000 | 5 | 
CCC(C)/N=C(/Nc1nccs1)Nc1cc(C)nc2ccccc12 (stereo unspecified) | 400 | 10.5 | 57
Cc1ccc2cccc(N/C(=N\C(C)(C)C)Nc3nccs3)c2n1 | > 1000 | 7 | 4
Cc1cc(N/C(=N/c2ccccc2C)Nc2nccs2)c2ccccc2n1 | > 1000 | 14.8 | 53
Cc1cc(N/C(=N/C(C)(C)C)Nc2cnccn2)c2ccccc2n1 | > 1000 |  | 
CCCc1cc(N/C(=N/C2CCCCC2)Nc2nccs2)c2ccccc2n1 | > 1000 | 56 | 54
CCc1cc(N/C(=N/C2CCCCC2)Nc2nccs2)c2ccccc2n1 | > 1000 | 67 | 24
CCCCCCCCCCCCCCCCCC/N=C(\Nc1nccs1)Nc1cc(C)nc2ccccc12.Cl | > 1000 | 7 | 5
Cc1cc(N/C(=N/C2CCCC(C)C2C)Nc2nccs2)c2ccccc2n1.Cl (stereo unspecified) | > 1000 | 7 | 47
CC(C)c1cc(N/C(=N/C2CCCCC2)Nc2nccs2)c2ccccc2n1 | > 1000 | 0 | 36
c1ccc2c(N/C(=N/C3CCCCC3)Nc3nccs3)ccnc2c1 | > 1000 | 21.2 | 46
CC(C)CC(C)(C)/N=C(\Nc1ccncc1)Nc1nccs1 | 800 | 1.1 | 22
Cc1cc(N/C(=N/C2CCCCC2)Nc2ccccc2)c2ccccc2n1 | 300 | 10 | 38
Cc1cc(N/C(=N/CC(C)C)Nc2nccs2)c2ccccc2n1 | 1000 | 18 | 57
CC(C)(C)/N=C(\Nc1ccc(Cl)cn1)Nc1nccs1 | > 1000 | 1 | 31
Cc1cc(N/C(=N/C(C)(C)C)Nc2nnc(S)s2)c2ccccc2n1 | > 1000 | 6 | 16

SMILES | LD50 [1] [mg/kg] | inhibition [2] [%] | Inhibition [3] [%]
CCCc1cc(N/C(=N/C(C)(C)C)Nc2nccs2)c2ccccc2n1 | 600 | 74.1 | 51
CC(C)Cc1cc(N/C(=N/C(C)(C)C)Nc2nccs2)c2ccccc2n1 | 600 | 20 | 33
Cc1cc(N/C(=N/C23C[C@H]4C[C@@H](C2)C[C@@H](C3)C4)Nc2nccs2)c2ccccc2n1 | > 1000 | 32 | 17
Cc1cc(NC(=N)NC2CCCCC2)c2ccccc2n1 | > 1000 |  | 
CC(C)(C)/N=C(\Nc1nccs1)Nc1ccnc2ccccc12 | > 1000 | 23.8 | 29
Cc1cc(N/C(=N\C(C)C(C)(C)C)Nc2nccs2)c2ccccc2n1 (stereo unspecified) | > 1000 | 4 | 36
Cc1ccc2nc(C)cc(N/C(=N/C(C)(C)C)Nc3nccs3)c2c1 | > 1000 | -7.5 | 42
Cc1cc(N/C(=N/C2CCCCC2)Nc2ccccn2)c2ccccc2n1 | > 1000 | 0.4 | 23
Cc1cc(NC(=N)NC(C)(C)C)c2ccccc2n1 | 100 | 11.7 | 5
Cc1cc(N/C(=N/C2CCCCC2)Nc2nnc(C)s2)c2ccccc2n1 | > 1000 | 36.2 | 56
Cc1ccc2nccc(N/C(=N/C3CCCCC3)Nc3nccs3)c2c1 | > 1000 | 7.2 | 12
Cc1cc(N/C(=N/C(C)(C)C)Nc2ccccn2)c2ccccc2n1 | > 1000 | 30.1 | 36
Cc1cc(N/C(=N\C(C)(C)CC(C)(C)C)Nc2nccs2)c2ccccc2n1 | > 1000 | 49.3 | 25
Cc1cc(N/C(=N/C2CCCCCC2)Nc2nccs2)c2ccccc2n1 | > 1000 | 34.8 | 19
CC(C)(C)/N=C(\Nc1nccs1)Nc1ccnc2cc(C(F)(F)F)ccc12 | > 1000 |  | 32
Cc1cc(N/C(=N\C2CCCC2)Nc2nccs2)c2ccccc2n1 | 600 | 58.7 | 52
CC(C)(C)/N=C(\Nc1ccncc1)Nc1nccs1 | 300 |  | 15
CC(C)(C)/N=C(/Nc1nccs1)Nc1cccc2c(O)cccc12 | > 1000 |  | 22
CC(C)(C)N=C(Nc1nccs1)Nc1nccs1 | > 1000 | 13.1 | 49
CC(C)(C)/N=C(\Nc1nccs1)Nc1cc(-c2ccccc2)nc2ccccc12 | > 1000 | < 10 | 40
CCC(C)(C)/N=C(\Nc1cccnc1)Nc1nccs1 | > 1000 | 0 | 82
CCOC(=O)c1cnc(/N=C(\Nc2cc(C)nc3ccccc23)NC(C)(C)C)s1 | > 1000 | 15.8 | 16
c1ccc(-c2cc(N/C(=N/C3CCCCC3)Nc3nccs3)c3ccccc3n2)cc1 | > 1000 | 14 | 5
Clc1ccc2c(N/C(=N/C3CCCCC3)Nc3nccs3)ccnc2c1 | > 1000 | 21.6 | 56

SMILES | LD50 [1] [mg/kg] | inhibition [2] [%] | Inhibition [3] [%]
CC(C)c1cc(N/C(=N/C(C)(C)C)Nc2nccs2)c2ccccc2n1 | > 1000 | 12.4 | 31
Cc1cc(N/C(=N\C(C)CCCC(C)C)Nc2nccs2)c2ccccc2n1 (stereo unspecified) | > 1000 | 1.7 | 25
CC(C)(C)/N=C(/Nc1nccs1)Nc1nccc2ccccc12 | > 1000 | 3.4 | 18
Cc1cc(N/C(=N/C2CCC(C)CC2)Nc2nccs2)c2ccccc2n1 (stereo unspecified) | > 1000 | 12.6 | 39
Cc1c(Cl)cccc1N/C(=N\C(C)(C)C)Nc1nccs1 | > 1000 | 9.5 | 17
CC(C)(C)/N=C(/Nc1nccs1)Nc1cccc2ncccc12 | > 1000 | 9 | 21
CC(C)(C)/N=C(\Nc1cnc2ccccc2c1)Nc1nccs1 | > 1000 | -1 | 36
Cc1cc(N/C(=N/C(C)(C)C)Nc2nc(C)c(C)s2)c2ccccc2n1 | > 1000 | 64.2 | 19
Cc1cc(N/C(=N\C(C)(C)C)Nc2nccs2)ccn1 | 250 | 14.9 | 13
COc1ccc2nccc(N/C(=N/C(C)(C)C)Nc3nccs3)c2c1 | > 1000 | 12.7 | 42
CC/N=C(/Nc1nccs1)Nc1cc(C)nc2ccccc12 | 100 | 8 | 56
Cc1cc(N/C(=N/C2CCCCC2)Nc2nc(C(=O)O)cs2)c2ccccc2n1 | > 1000 | 2.9 | 9
Cc1cc(N/C(=N/C2CCCCC2)Nc2ncc(C(=O)O)s2)c2ccccc2n1 | > 1000 | 8.4 | 30
CC(C)Cc1cc(N/C(=N/C2CCCCC2)Nc2nccs2)c2ccccc2n1 | > 1000 | 11 | 40
Cc1nc2ccccc2c(N/C(=N/C2CCCCC2)Nc2nccs2)c1Cl | > 1000 | 8.1 | 19
Cc1cc(N/C(=N/C(C)(C)C)NCCO)c2ccccc2n1 | 600 | 2.8 | 40
Cc1cc(N/C(=N/C2CCCCC2)Nc2c(C)noc2C)c2ccccc2n1 | > 1000 | 19.3 | 17
Cc1cc(N/C(=N/CC2CCCCC2)Nc2nccs2)c2ccccc2n1 | > 1000 | 21 | 50
CC(C)(C)/N=C(\Nc1ccc2ccccc2n1)Nc1nccs1 | > 1000 |  | 32
Cc1cc(N/C(=N/C2CCCCC2)Nc2nncs2)c2ccccc2n1 | 250 | 15.1 | 40
Cc1cc(N/C(=N/C(C)(C)C)Nc2ccccc2)c2ccccc2n1 | 40 | 43.9 | 34
Cc1cc(N/C(=N/C2CCCCC2)Nc2nnc(S)s2)c2ccccc2n1 | > 1000 | 7 | 36
